Results published in ChEMBL document CHEMBL1909614, “5-deoxyflavones with cytotoxic activity from Mimosa diplotricha” (2011).

How the values were obtained:
Type in all cases: functional
A549 = experiment: Antiproliferative activity against human A549 assessed as growth inhibition after 48 hrs by SRB assay; conditions: A549, 48 h
In short: (§1)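 Cells kept in RPMI 1640 with 10% FBS, nonessential amino acids and penicillin/streptomycin, seeded and cultured overnight. Six wells fixed with 10% TCA at drug addition (T0). Compound exposure 48 h, then TCA fixation, 0.4% SRB in 1% acetic acid 10 min at room temperature, dye dissolved in 10 mM Tris base, OD 515 nm. Growth computed from T0, control and treated readings. GI50 is the concentration giving 50% growth inhibition. Doxorubicin served as positive control.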

AGS = experiment: Antiproliferative activity against human AGS assessed as growth inhibition after 48 hrs by SRB assay; in short: as §1
HT-29 = experiment: Antiproliferative activity against human HT-29 assessed as growth inhibition after 48 hrs by SRB assay; conditions: HT-29, 48 h; in short: as §1
PC-3 = experiment: Antiproliferative activity against human PC3 assessed as growth inhibition after 48 hrs by SRB assay; conditions: PC-3, 48 h; in short: as §1

Row | SMILES | GI50 (A549) [µM] | GI50 (AGS) [µM] | GI50 (HT-29) [µM] | GI50 (PC-3) [µM]
1 | COc1cccc2c1C(=O)c1c(O)c3c(c(O)c1C2=O)C[C@@](O)(C(=O)CO)C[C@@H]3O[C@H]1C[C@H](N)[C@H](O)[C@H](C)O1 [DOXORUBICIN] | 0.27 | 0.01 | 0.12 | 0.09
2 | COc1ccc2c(c1O)COc1c-2oc2c(OC)c(OC)ccc2c1=O | > 10 | > 10 | > 10 | > 10
3 | COc1ccc(-c2oc3c(OC)c(OC)ccc3c(=O)c2OC)cc1O [DIPLOTRIN B] | 2.7 | 1.7 | 7.5 | 20.8
4 | COc1cc([C@H]2Oc3cc(-c4cc(=O)c5c(O)cc(O)cc5o4)ccc3O[C@@H]2CO)cc(OC)c1O | 20.3 | 24.8 | 4.1 | 2.3
5 | COc1ccc2c(=O)cc(-c3cc(OC)c(OC)cc3O)oc2c1 [DIPLOTRIN C] | > 10 | > 10 | > 10 | > 10
6 | COc1cc(O)c(-c2oc3c(OC)c(OC)ccc3c(=O)c2OC)cc1O [DIPLOTRIN A] | > 10 | > 10 | > 10 | > 10
